Assay results published in ChEMBL document CHEMBL1156334, “New Angiopep-modified doxorubicin (ANG1007) and etoposide (ANG1009) chemotherapeutics with increased brain penetration” (J Med Chem, 2010).
pIC50: −log10 of the molar value.

Tests used:
Brain = experiment: Drug uptake in perfused mouse brain assessed as blood-brain transfer coefficient; assay type: ADME, tissue-based; details: in vivo
Procedure, shortened: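 In situ brain perfusion was done in adult male CD-1 mice. Radiolabeled drug in Krebs/bicarbonate buffer (gassed 95% O2/5% CO2, pH 7.4, 37 °C) was infused into the carotid artery for 0.5, 1, 2 or 4 min, then washed out tracer-free for 60 s. Brain homogenate radioactivity was counted (γ or liquid scintillation) and expressed as apparent Vd. Vd versus time was fitted by least-squares regression.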

SK-HEP1 = experiment: Cytotoxicity against human SKHEP1 cells after 48 hrs by [3H]thymidine incorporation assay; assay type: functional, cell-based
Procedure, shortened: (§1)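 Tumor cells were seeded at 5000 per well and exposed to increasing drug concentrations for 48 h. The medium was then aspirated and cells pulse-labeled for 2 h at 37 °C in fresh medium with 2 μCi/mL [methyl-3H]thymidine. Cells were harvested and tritium was counted by scintillation. Incorporation was plotted against concentration to estimate IC50.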

[1] = Cell cycle arrest in human U87MG cells assessed as accumulation at S phase at 100 nM after 24 hrs by flow cytometry; assay type: functional, cell-based; details: U-87MG ATCC
Procedure, shortened: (§2)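 Exponentially growing U87 MG cells in flasks were treated with drug or left untreated as controls. Cells were trypsinized, washed twice in PBS, fixed in 70% ice-cold ethanol, and stained with 50 μg/mL propidium iodide plus 0.5 mg/mL RNase in 10 mM Tris, 5 mM MgCl2. DNA content was measured by flow cytometry and given as % of cells per phase, from one representative of three experiments.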

[2] = Cell cycle arrest in human U87MG cells assessed as accumulation at G0/G1 phase at 100 nM after 24 hrs by flow cytometry; assay type: functional, cell-based; details: U-87MG ATCC; procedure, shortened: as §2
[3] = Cell cycle arrest in human U87MG cells assessed as accumulation at G2/M phase at 100 nM after 24 hrs by flow cytometry; assay type: functional, cell-based; details: U-87MG ATCC; procedure, shortened: as §2
[4] = Cytotoxicity against human U87MG cells after 48 hrs by [3H]thymidine incorporation assay; assay type: functional, cell-based, U-87MG ATCC; details: U-87 MG; procedure, shortened: as §1
NCI-H460 = experiment: Cytotoxicity against human NCI-H460 cells after 48 hrs by [3H]thymidine incorporation assay; assay type: functional, cell-based; procedure, shortened: as §1
[5] = Cell cycle arrest in human U87MG cells assessed as accumulation at G0/G1 phase at 33 nM after 24 hrs by flow cytometry; assay type: functional, cell-based; details: U-87MG ATCC; procedure, shortened: as §2
[6] = Cell cycle arrest in human U87MG cells assessed as accumulation at S phase at 33 nM after 24 hrs by flow cytometry; assay type: functional, cell-based; details: U-87MG ATCC; procedure, shortened: as §2
[7] = Cell cycle arrest in human U87MG cells assessed as accumulation at G2/M phase at 33 nM after 24 hrs by flow cytometry; assay type: functional, cell-based; details: U-87MG ATCC; procedure, shortened: as §2
[8] = Cell cycle arrest in human U87MG cells assessed as accumulation at S phase at 1 uM after 24 hrs by flow cytometry; assay type: functional, cell-based; details: U-87MG ATCC; procedure, shortened: as §2
[9] = Cell cycle arrest in human U87MG cells assessed as accumulation at G2/M phase at 1 uM after 24 hrs by flow cytometry; assay type: functional, cell-based; details: U-87MG ATCC; procedure, shortened: as §2
[10] = Cell cycle arrest in human U87MG cells assessed as accumulation at G0/G1 phase at 1 uM after 24 hrs by flow cytometry; assay type: functional, cell-based; details: U-87MG ATCC; procedure, shortened: as §2
[11] = Cell cycle arrest in human U87MG cells assessed as accumulation at G0/G1 phase at 3 uM after 24 hrs by flow cytometry; assay type: functional, cell-based; details: U-87MG ATCC; procedure, shortened: as §2
[12] = Cell cycle arrest in human U87MG cells assessed as accumulation at G2/M phase at 3 uM after 24 hrs by flow cytometry; assay type: functional, cell-based; details: U-87MG ATCC; procedure, shortened: as §2
[13] = Cell cycle arrest in human U87MG cells assessed as accumulation at S phase at 3 uM after 24 hrs by flow cytometry; assay type: functional, cell-based; details: U-87MG ATCC; procedure, shortened: as §2

Q: Which Kin (Brain) does the source give for `CC(=O)O[C@H]1C(=O)[C@@]2(C)[C@H]([C@H](OC(=O)c3ccccc3)[C@]3(O)C[C@H](OC(=O)[C@H](O)[C@@H](NC(=O)c4ccccc4)c4ccccc4)C(C)=C1C3(C)C)[C@]1(OC(C)=O)CO[C@@H]1C[C@@H]2O` [PACLITAXEL] here?
A: Its Kin is 6.9 10^-4ml/g/s.

Q: With `COc1cccc2c1C(=O)c1c(O)c3c(c(O)c1C2=O)C[C@@](O)(C(=O)CO)C[C@@H]3O[C@H]1C[C@H](N)[C@H](O)[C@H](C)O1` [DOXORUBICIN] as the molecule, how does the pIC50 (SK-HEP1) read?
A: The pIC50 was 8.00.

Q: What about the Activity [1] of the same molecule?
A: The Activity was 8.9%.

Q: What about the Kin (Brain) of the same molecule?
A: The Kin was 2.5 10^-4ml/g/s.

Q: What about the Activity [2] of the same molecule?
A: The Activity was 30.8%.

Q: What about the Activity [3] of the same molecule?
A: The Activity was 59.9%.

Q: What about the pIC50 [4] of the same molecule?
A: The pIC50 was 7.74.

Q: What about the pIC50 (NCI-H460) of the same molecule?
A: Its pIC50 is 7.96.

Q: For `COc1cccc2c1C(=O)c1c(O)c3c(c(O)c1C2=O)C[C@@](O)(C(=O)COC(=O)CCC(=O)NCCCC[C@H](NC(=O)CNC(=O)[C@H](CCCNC(=N)N)NC(=O)[C@H](CO)NC(=O)CNC(=O)CNC(=O)[C@H](Cc1ccc(O)cc1)NC(=O)[C@H](Cc1ccccc1)NC(=O)[C@H](Cc1ccccc1)NC(=O)[C@@H](NC(=O)CCC(=O)OCC(=O)[C@]1(O)Cc2c(O)c4c(c(O)c2[C@@H](O[C@H]2C[C@H](N)[C@H](O)[C@H](C)O2)C1)C(=O)c1c(OC)cccc1C4=O)C(C)O)C(=O)N[C@@H](CCCNC(=N)N)C(=O)N[C@@H](CC(N)=O)C(=O)N[C@@H](CC(N)=O)C(=O)N[C@@H](Cc1ccccc1)C(=O)N[C@@H](CCCCNC(=O)CCC(=O)OCC(=O)[C@]1(O)Cc2c(O)c4c(c(O)c2[C@@H](O[C@H]2C[C@H](N)[C@H](O)[C@H](C)O2)C1)C(=O)c1c(OC)cccc1C4=O)C(=O)N[C@H](C(=O)N[C@@H](CCC(=O)O)C(=O)N[C@@H](CCC(=O)O)C(=O)N[C@@H](Cc1ccc(O)cc1)C(=O)O)[C@@H](C)O)C[C@@H]3O[C@H]1C[C@H](N)[C@H](O)[C@H](C)O1` (some centres undefined), which Activity [5] is on record?
A: Its Activity is 32.3%.

Q: What about the pIC50 (SK-HEP1) of the same molecule?
A: The pIC50 was 8.34.

Q: And the Kin (Brain)?
A: Its Kin is 31 10^-4ml/g/s.

Q: And the Activity [6]?
A: The Activity was 10.1%.

Q: What about the Activity [7] of the same molecule?
A: Its Activity is 57.3%.

Q: And the pIC50 [4]?
A: Its pIC50 is 8.22.

Q: What about the pIC50 (NCI-H460) of the same molecule?
A: The pIC50 was 8.14.

Q: What does the source list for `COc1cc([C@@H]2c3cc4c(cc3[C@@H](O[C@@H]3O[C@@H]5CO[C@@H](C)O[C@H]5[C@H](O)[C@H]3OC(=O)CCCC(=O)NCCCC[C@H](NC(=O)CNC(=O)[C@H](CCCNC(=N)N)NC(=O)[C@H](CO)NC(=O)CNC(=O)CNC(=O)[C@H](Cc3ccc(O)cc3)NC(=O)[C@H](Cc3ccccc3)NC(=O)[C@H](Cc3ccccc3)NC(=O)[C@@H](NC(=O)CCCC(=O)O[C@H]3[C@H](O[C@@H]5c6cc7c(cc6[C@@H](c6cc(OC)c(OC(=O)CN(C)C)c(OC)c6)[C@H]6C(=O)OC[C@@H]65)OCO7)O[C@@H]5CO[C@@H](C)O[C@H]5[C@@H]3O)C(C)O)C(=O)N[C@@H](CCCNC(=N)N)C(=O)N[C@@H](CC(N)=O)C(=O)N[C@@H](CC(N)=O)C(=O)N[C@@H](Cc3ccccc3)C(=O)N[C@@H](CCCCNC(=O)CCCC(=O)O[C@H]3[C@H](O[C@@H]5c6cc7c(cc6[C@@H](c6cc(OC)c(OC(=O)CN(C)C)c(OC)c6)[C@H]6C(=O)OC[C@@H]65)OCO7)O[C@@H]5CO[C@@H](C)O[C@H]5[C@@H]3O)C(=O)N[C@H](C(=O)N[C@@H](CCC(=O)O)C(=O)N[C@@H](CCC(=O)O)C(=O)N[C@@H](Cc3ccc(O)cc3)C(=O)O)[C@@H](C)O)[C@H]3COC(=O)[C@H]23)OCO4)cc(OC)c1OC(=O)CN(C)C` (some centres undefined)?
A: pIC50 (SK-HEP1): 7.32; Kin (Brain): 22 10^-4ml/g/s; Activity [8]: 3.3%; Activity [9]: 70.8%; pIC50 [4]: 6.48; pIC50 (NCI-H460): 6.83; Activity [10]: 25.7%

Q: With `COc1cc([C@@H]2c3cc4c(cc3[C@@H](O[C@@H]3O[C@@H]5CO[C@@H](C)O[C@H]5[C@H](O)[C@H]3O)[C@H]3COC(=O)[C@H]23)OCO4)cc(OC)c1O` [ETOPOSIDE] as the molecule, how does the pIC50 (SK-HEP1) read?
A: Its pIC50 is 7.21.

Q: What about the Activity [11] of the same molecule?
A: The Activity was 8.9%.

Q: And the Kin (Brain)?
A: Its Kin is 0.9 10^-4ml/g/s.

Q: And the Activity [12]?
A: Its Activity is 87%.

Q: And the pIC50 [4]?
A: The pIC50 was 6.84.

Q: And the Activity [13]?
A: The Activity was 4.2%.

Q: And the pIC50 (NCI-H460)?
A: The pIC50 was 7.05.
